Converted amounts (≈) assume the structure as drawn.

The target in test [1] is DNA gyrase subunit A/DNA gyrase subunit B (Mycobacterium tuberculosis (strain ATCC 25618 / H37Rv)) (UniProt P9WG45+P9WG47).
Test [2] concerns the target DNA gyrase subunit A/DNA gyrase subunit B (Mycobacterium tuberculosis (strain ATCC 25618 / H37Rv), UniProt P9WG45+P9WG47). The test is described as follows: Inhibition of Mycobacterium tuberculosis DNA gyrase GyrA/GyrB. Type of test: protein-complex assay. Put shortly:
(§1)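 Enzyme unit: protein needed for 50% supercoiling of 0.4 μg relaxed pBR322 DNA in 1 h at 37°C. Wild-type and mutant enzymes assayed in parallel on the same day under identical conditions. Repeated two to four times; representative values reported.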

The target of another test is DNA gyrase (Escherichia coli, UniProt P0AES4+P0AES6). The experiment in a line: Inhibition of Escherichia coli DNA gyrase GyrA/GyrB. Type of test: protein-complex assay. A digest of the protocol: as §1
Test [3] relates to Ehrlichia chaffeensis. The test is described as follows: Antimicrobial activity against Ehrlichia chaffeensis harboring DNA gyrase GyrA QRDR. Type of test: functional.
In test [4] the test system is Helicobacter pylori. The experiment in a line: Antimicrobial activity against Helicobacter pylori harboring DNA gyrase GyrB QRDR. Type of test: functional.
For test [5], the system named is Methylovorus. The experiment in a line: Antimicrobial activity against Methylovorus sp. harboring DNA gyrase GyrB QRDR. The class given is functional.
Test [6] deals with Escherichia coli. The test is described as follows: Antimicrobial activity against Escherichia coli harboring DNA gyrase GyrA QRDR. Type of test: functional, organism-based.
For test [7], the system named is Ehrlichia chaffeensis. The test is described as follows: Antimicrobial activity against Ehrlichia chaffeensis harboring DNA gyrase GyrB QRDR. The class given is functional.
The subject of test [8] is Bacillus subtilis. The experiment in a line: Antimicrobial activity against Bacillus subtilis harboring DNA gyrase GyrB QRDR. Type of test: functional.
In test [9] the test system is Neisseria gonorrhoeae. The experiment in a line: Antimicrobial activity against Neisseria gonorrhoeae harboring DNA gyrase GyrA QRDR. The class given is functional.
The test system of test [10] is Klebsiella oxytoca. The test is described as follows: Antimicrobial activity against Klebsiella oxytoca harboring DNA gyrase GyrB QRDR. Type of test: functional.
Test [11] deals with Escherichia coli. The experiment in a line: Antimicrobial activity against Escherichia coli harboring DNA gyrase GyrB QRDR. The class given is functional, organism-based.
In test [12] the test system is Pseudomonas aeruginosa. The test is described as follows: Antimicrobial activity against Pseudomonas aeruginosa harboring DNA gyrase GyrB QRDR. Type of test: functional, organism-based.
The test system of test [13] is Salmonella typhimurium. The test is described as follows: Antimicrobial activity against Salmonella enterica Typhimurium harboring DNA gyrase GyrB QRDR. Type of test: functional, Salmonella enterica subsp. enterica serovar Typhimurium.
Test [14] has as its system Mycolicibacterium smegmatis. The experiment in a line: Antimicrobial activity against Mycobacterium smegmatis harboring DNA gyrase GyrA QRDR. Type of test: functional, organism-based.
Test [15] relates to Bacteroides fragilis. The experiment in a line: Antimicrobial activity against Bacteroides fragilis harboring DNA gyrase GyrB QRDR. Type of test: functional.
For test [16], the system named is Salmonella typhimurium. The test is described as follows: Antimicrobial activity against Salmonella enterica Typhimurium harboring DNA gyrase GyrA QRDR. Type of test: functional, Salmonella enterica subsp. enterica serovar Typhimurium.
Test [17] deals with Mycolicibacterium smegmatis. The test is described as follows: Antimicrobial activity against Mycobacterium smegmatis harboring DNA gyrase GyrB QRDR. Type of test: functional, organism-based.
Test [18] deals with Staphylococcus aureus. The experiment in a line: Antimicrobial activity against Staphylococcus aureus harboring DNA gyrase GyrB QRDR. Type of test: functional, organism-based.
The subject of test [19] is Borrelia burgdorferi. The experiment in a line: Antimicrobial activity against Borrelia burgdorferi harboring DNA gyrase GyrB QRDR. Type of test: functional. The following applies: Borreliella burgdorferi.
Test [20] concerns Borrelia burgdorferi. The experiment in a line: Antimicrobial activity against Borrelia burgdorferi harboring DNA gyrase GyrA QRDR. Type of test: functional. The following applies: Borreliella burgdorferi.
The test system of test [21] is Mycolicibacterium fortuitum. The test is described as follows: Antimicrobial activity against Mycobacterium fortuitum harboring DNA gyrase GyrA QRDR. The class given is functional, organism-based.
Test [22] has as its system Enterococcus faecalis. The test is described as follows: Antimicrobial activity against Enterococcus faecalis harboring DNA gyrase GyrB QRDR. The class given is functional.
In test [23] the test system is Mycolicibacterium fortuitum. The test is described as follows: Antimicrobial activity against Mycobacterium fortuitum harboring DNA gyrase GyrB QRDR. The class given is functional, organism-based.
In test [24] the test system is Methylovorus. The test is described as follows: Antimicrobial activity against Methylovorus sp. harboring DNA gyrase GyrA QRDR. The class given is functional.
The subject of test [25] is Haemophilus influenzae. The test is described as follows: Antimicrobial activity against Haemophilus influenzae harboring DNA gyrase GyrB QRDR. The class given is functional.
In test [26] the test system is Enterococcus faecalis. The test is described as follows: Antimicrobial activity against Enterococcus faecalis harboring DNA gyrase GyrA QRDR. Type of test: functional.
Test [27] has as its system Streptococcus pneumoniae. The experiment in a line: Antimicrobial activity against Streptococcus pneumoniae harboring DNA gyrase GyrB QRDR. The class given is functional, organism-based.
Test [28] relates to Streptococcus pneumoniae. The test is described as follows: Antimicrobial activity against Streptococcus pneumoniae harboring DNA gyrase GyrA QRDR. The class given is functional, organism-based.
Test [29] concerns Pseudomonas aeruginosa. The test is described as follows: Antimicrobial activity against Pseudomonas aeruginosa harboring DNA gyrase GyrA QRDR. Type of test: functional, organism-based.
For test [30], the system named is Bacillus subtilis. The test is described as follows: Antimicrobial activity against Bacillus subtilis harboring DNA gyrase GyrA QRDR. The class given is functional.
In test [31] the test system is Bacteroides fragilis. The experiment in a line: Antimicrobial activity against Bacteroides fragilis harboring DNA gyrase GyrA QRDR. The class given is functional.
Test [32] concerns Neisseria gonorrhoeae. The experiment in a line: Antimicrobial activity against Neisseria gonorrhoeae harboring DNA gyrase GyrB QRDR. Type of test: functional.
Test [33] deals with Staphylococcus aureus. The test is described as follows: Antimicrobial activity against Staphylococcus aureus harboring DNA gyrase GyrA QRDR. Type of test: functional, organism-based.
Test [34] has as its system Klebsiella oxytoca. The test is described as follows: Antimicrobial activity against Klebsiella oxytoca harboring DNA gyrase GyrA QRDR. Type of test: functional.
The target in test [35] is DNA gyrase (Escherichia coli) (UniProt P0AES6+P0AES4).
Test [36] deals with Helicobacter pylori. The experiment in a line: Antimicrobial activity against Helicobacter pylori 2 harboring DNA gyrase GyrA QRDR. The class given is functional.
In test [37] the test system is Haemophilus influenzae. The test is described as follows: Antimicrobial activity against Haemophilus influenzae harboring DNA gyrase GyrA QRDR. The class given is functional.
In test [38] the test system is Helicobacter pylori. The experiment in a line: Antimicrobial activity against Helicobacter pylori 1 harboring DNA gyrase GyrA QRDR. Type of test: functional.

Sequence of DNA gyrase subunit A/DNA gyrase subunit B (P9WG45 whole entry): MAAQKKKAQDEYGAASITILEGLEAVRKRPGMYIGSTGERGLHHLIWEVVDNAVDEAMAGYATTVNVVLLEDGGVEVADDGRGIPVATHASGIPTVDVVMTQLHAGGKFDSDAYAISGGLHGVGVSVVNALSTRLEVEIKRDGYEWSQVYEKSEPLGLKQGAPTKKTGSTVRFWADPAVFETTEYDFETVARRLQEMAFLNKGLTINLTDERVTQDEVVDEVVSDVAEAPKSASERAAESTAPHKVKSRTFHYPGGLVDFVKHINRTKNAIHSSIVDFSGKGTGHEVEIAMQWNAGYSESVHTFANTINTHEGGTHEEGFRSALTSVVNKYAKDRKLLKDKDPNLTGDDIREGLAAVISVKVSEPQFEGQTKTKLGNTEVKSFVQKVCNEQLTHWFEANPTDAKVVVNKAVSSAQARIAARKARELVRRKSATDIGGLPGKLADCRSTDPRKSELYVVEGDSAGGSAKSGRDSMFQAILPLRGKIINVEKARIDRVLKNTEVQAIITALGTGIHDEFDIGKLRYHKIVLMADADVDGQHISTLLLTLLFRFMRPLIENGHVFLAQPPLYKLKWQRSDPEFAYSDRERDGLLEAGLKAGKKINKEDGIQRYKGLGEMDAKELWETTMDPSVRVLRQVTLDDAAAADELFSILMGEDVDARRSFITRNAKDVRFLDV
Sequence of DNA gyrase subunit A/DNA gyrase subunit B (P9WG47 whole entry): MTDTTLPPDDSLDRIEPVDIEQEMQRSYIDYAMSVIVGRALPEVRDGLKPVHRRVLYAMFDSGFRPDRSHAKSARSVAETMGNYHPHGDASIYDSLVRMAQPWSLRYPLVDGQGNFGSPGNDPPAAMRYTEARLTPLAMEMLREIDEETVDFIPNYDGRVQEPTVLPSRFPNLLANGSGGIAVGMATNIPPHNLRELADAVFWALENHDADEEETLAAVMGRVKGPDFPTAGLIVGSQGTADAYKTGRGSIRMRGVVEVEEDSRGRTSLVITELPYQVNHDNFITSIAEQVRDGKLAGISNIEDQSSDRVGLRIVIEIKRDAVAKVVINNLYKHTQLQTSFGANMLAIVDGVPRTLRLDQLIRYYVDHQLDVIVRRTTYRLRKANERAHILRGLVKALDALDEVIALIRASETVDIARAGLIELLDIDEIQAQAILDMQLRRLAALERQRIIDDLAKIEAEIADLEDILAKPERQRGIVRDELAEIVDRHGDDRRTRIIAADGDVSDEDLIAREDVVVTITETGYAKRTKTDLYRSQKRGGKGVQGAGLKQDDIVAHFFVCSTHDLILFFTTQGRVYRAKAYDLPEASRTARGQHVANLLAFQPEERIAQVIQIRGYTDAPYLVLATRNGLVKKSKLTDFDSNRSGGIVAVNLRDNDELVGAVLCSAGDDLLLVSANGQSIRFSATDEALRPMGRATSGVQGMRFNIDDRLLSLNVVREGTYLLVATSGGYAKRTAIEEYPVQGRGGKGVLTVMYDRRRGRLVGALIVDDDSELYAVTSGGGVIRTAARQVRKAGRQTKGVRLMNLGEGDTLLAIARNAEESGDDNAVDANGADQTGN

As to `COc1c(N2C[C@@H]3CCCN[C@@H]3C2)c(F)cc2c(=O)c(C(=O)O)cn(C3CC3)c12` [MOXIFLOXACIN], in test [1], the CC25 is 2 µM.
One may read the IC50 as the concentration that inhibits the measured activity by half. Lower therefore signals inhibition by little substance. `CCn1cc(C(=O)O)c(=O)c2cc(F)c(N3CCNCC3)nc21` [ENOXACIN]: the IC50 in [2] worked out at 156 µM; at DNA gyrase, 14 µM.
`CCn1cc(C(=O)O)c(=O)c2ccc(C)nc21` [NALIDIXIC ACID] yielded an IC50 in test [2] of 4750 µM.
Turning to `CC1COc2c(N3CCN(C)CC3)c(F)cc3c(=O)c(C(=O)O)cn1c23` (centres undefined) [OFLOXACIN], the MIC50 with Ehrlichia chaffeensis [3] came out at 16 µg/mL (≈ 44.3 µM); with Helicobacter pylori [4] it was 0.25 µg/mL (≈ 0.692 µM); with Methylovorus [5], 0.8 µg/mL (≈ 2.21 µM); against Escherichia coli [6] it was 0.01 µg/mL (≈ 0.0277 µM); in the test on Ehrlichia chaffeensis [7] it was 16 µg/mL (≈ 44.3 µM); in the test with Bacillus subtilis [8] it was 0.12 µg/mL (≈ 0.332 µM). The MIC50 in the test with Neisseria gonorrhoeae [9] was 0.008 µg/mL (≈ 0.0221 µM); in the test on Klebsiella oxytoca [10], 0.01 µg/mL (≈ 0.0277 µM); with Escherichia coli [11], 0.01 µg/mL (≈ 0.0277 µM); in the test on Pseudomonas aeruginosa [12], 0.25 µg/mL (≈ 0.692 µM); in the test on Salmonella typhimurium [13] it was 0.01 µg/mL (≈ 0.0277 µM); in test [14], 1 µg/mL (≈ 2.77 µM). Besides, the MIC50 against Bacteroides fragilis [15] was 4 µg/mL (≈ 11.1 µM); in the test with Salmonella typhimurium [16], 0.01 µg/mL (≈ 0.0277 µM); in test [17], 1 µg/mL (≈ 2.77 µM); in the test on Staphylococcus aureus [18], 0.5 µg/mL (≈ 1.38 µM); in the test with Borrelia burgdorferi [19] it was 8 µg/mL (≈ 22.1 µM); in the test on Borrelia burgdorferi [20] it was 8 µg/mL (≈ 22.1 µM). Further, the MIC50 in test [21] came out at 0.06 µg/mL (≈ 0.166 µM); in the test with Enterococcus faecalis [22] it was 1 µg/mL (≈ 2.77 µM); in [23], 0.06 µg/mL (≈ 0.166 µM); in the test on Methylovorus [24], 0.8 µg/mL (≈ 2.21 µM); in the test with Haemophilus influenzae [25], 0.012 µg/mL (≈ 0.0332 µM); against Enterococcus faecalis [26] it was 1 µg/mL (≈ 2.77 µM). The MIC50 against Streptococcus pneumoniae [27] is 1 µg/mL (≈ 2.77 µM); in the test on Streptococcus pneumoniae [28], 1 µg/mL (≈ 2.77 µM); with Pseudomonas aeruginosa [29], 0.25 µg/mL (≈ 0.692 µM); against Bacillus subtilis [30] it was 0.12 µg/mL (≈ 0.332 µM); in the test on Bacteroides fragilis [31], 4 µg/mL (≈ 11.1 µM); in the test with Neisseria gonorrhoeae [32] it was 0.008 µg/mL (≈ 0.0221 µM). In addition, the MIC50 turned out to be 0.5 µg/mL (≈ 1.38 µM) against Staphylococcus aureus [33]; 0.01 µg/mL (≈ 0.0277 µM) against Klebsiella oxytoca [34]; 0.25 µg/mL (≈ 0.692 µM) against Helicobacter pylori [36]; 0.01 µg/mL (≈ 0.0277 µM) against Haemophilus influenzae [37]; 0.06 µg/mL (≈ 0.166 µM) against Helicobacter pylori [38]. For the same molecule, the IC50 turned out to be 0.3 µg/mL (≈ 0.83 µM) with Escherichia coli [6]; 0.3 µg/mL (≈ 0.83 µM) in the test on Escherichia coli [11]; 0.5 µg/mL (≈ 1.38 µM) in the test with Pseudomonas aeruginosa [12]; 28 µM in test [2]; 10 µg/mL (≈ 27.7 µM) in [14]; 10 µg/mL (≈ 27.7 µM) in test [17]. Besides, the half-inhibitory concentration (IC50) was 10 µg/mL (≈ 27.7 µM) in the test on Staphylococcus aureus [18]; 1 µg/mL (≈ 2.77 µM) in [21]; 1 µg/mL (≈ 2.77 µM) in test [23]; 40 µg/mL (≈ 111 µM) in the test with Streptococcus pneumoniae [27]; 40 µg/mL (≈ 111 µM) in the test with Streptococcus pneumoniae [28]; 0.5 µg/mL (≈ 1.38 µM) with Pseudomonas aeruginosa [29]. The same molecule displayed an IC50 in the test with Staphylococcus aureus [33] of 10 µg/mL (≈ 27.7 µM). In addition, the CC25 in test [1] came out at 7 µM; in test [35], 0.2 µM.

These data come from ChEMBL document CHEMBL1275433 (Antimicrob Agents Chemother, 2008).
